# Screening data as filed in PubChem.
# AI-2 QS mod: modulators of Vibrio harveyi AI-2 quorum sensing system. activity change, % at 7.5 µM. AID 2094. hit rate 0.4% among 300,000. Vibrio harveyi JMH597 AI-2 luminescence/OD600 ratio, 9 h; stronger effect = lower value; strain lacks LuxN and CqsS sensors; 0 = neutral-control median; in the data active means activity change below about -75%, passing the limit was not always enough; inconclusive means no clear call, values can overlap the other calls;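 further: luminescence divided by OD600 gain over 9 h not by final OD600 alone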
# UBC13 polyUb: blocks human UBC13 polyubiquitin chain formation. AID 485273. TR-FRET. inhibition, % at 20 µM. hit rate 0.47% among 330,000. P61088; in the data active means inhibition above about 45%, passing the limit was not always enough; inconclusive means no clear call, values can overlap the other calls
# p-CIP stab down: compounds decreasing mouse p/CIP protein stability; Q05BA5; F442A p/CIP-EGFP cells, EGFP fluorescence, 16 h; decrease of EGFP signal, % at 10 µM; hit rate 0.01% among 290,000;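 active means EGFP signal decrease of at least 30% at 10 µM or well 3 SD below plate mean, unless failing retest; inactive means the rest, including hits failing retest or dose response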
# Target sequence (Q05BA5 1-1403): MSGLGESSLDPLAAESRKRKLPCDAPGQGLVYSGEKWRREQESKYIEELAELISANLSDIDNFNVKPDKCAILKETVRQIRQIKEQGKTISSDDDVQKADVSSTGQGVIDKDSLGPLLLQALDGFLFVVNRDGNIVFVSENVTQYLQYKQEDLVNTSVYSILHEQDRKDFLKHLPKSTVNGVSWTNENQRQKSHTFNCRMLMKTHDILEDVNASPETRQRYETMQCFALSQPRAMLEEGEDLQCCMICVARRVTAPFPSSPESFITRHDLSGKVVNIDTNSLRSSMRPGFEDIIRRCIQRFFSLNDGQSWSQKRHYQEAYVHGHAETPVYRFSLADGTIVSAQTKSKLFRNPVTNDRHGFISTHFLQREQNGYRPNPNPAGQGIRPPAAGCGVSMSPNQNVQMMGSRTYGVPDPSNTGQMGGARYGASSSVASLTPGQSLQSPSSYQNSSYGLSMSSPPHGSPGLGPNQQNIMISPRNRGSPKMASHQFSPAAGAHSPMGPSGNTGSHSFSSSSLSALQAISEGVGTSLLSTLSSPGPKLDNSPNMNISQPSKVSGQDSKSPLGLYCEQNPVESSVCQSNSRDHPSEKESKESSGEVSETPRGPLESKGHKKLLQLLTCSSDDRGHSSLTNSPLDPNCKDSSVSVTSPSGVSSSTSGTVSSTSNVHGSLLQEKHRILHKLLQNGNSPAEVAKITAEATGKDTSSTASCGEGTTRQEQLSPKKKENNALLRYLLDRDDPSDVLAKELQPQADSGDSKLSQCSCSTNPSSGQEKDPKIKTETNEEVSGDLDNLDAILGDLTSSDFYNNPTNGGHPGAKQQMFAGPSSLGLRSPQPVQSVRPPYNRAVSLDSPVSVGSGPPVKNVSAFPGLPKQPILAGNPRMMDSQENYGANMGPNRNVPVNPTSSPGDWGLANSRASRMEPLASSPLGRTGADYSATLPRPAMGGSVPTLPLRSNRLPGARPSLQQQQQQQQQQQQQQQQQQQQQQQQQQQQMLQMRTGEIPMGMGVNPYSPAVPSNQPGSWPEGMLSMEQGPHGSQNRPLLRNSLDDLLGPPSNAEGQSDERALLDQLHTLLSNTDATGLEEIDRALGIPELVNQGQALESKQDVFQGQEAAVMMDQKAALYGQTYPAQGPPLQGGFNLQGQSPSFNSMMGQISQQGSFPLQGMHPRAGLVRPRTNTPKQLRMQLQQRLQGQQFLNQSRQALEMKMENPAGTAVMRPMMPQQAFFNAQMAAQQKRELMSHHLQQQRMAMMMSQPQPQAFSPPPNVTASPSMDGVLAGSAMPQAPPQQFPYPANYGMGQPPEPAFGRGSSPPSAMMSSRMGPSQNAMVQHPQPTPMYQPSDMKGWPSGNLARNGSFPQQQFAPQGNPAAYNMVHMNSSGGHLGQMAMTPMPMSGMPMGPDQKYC
# T cruzi inh: blocks replication of Trypanosoma cruzi; T. cruzi beta-gal in NIH3T3, luminescence, 90 h; inhibition, % (test concentration not listed); hit rate 1.4% among 300,000;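 active means mean inhibition across valid replicates above about 55%, limit read from the data; inconclusive means mean below that limit but half or more replicates reach it; inactive means mean below it, under half of replicates reach it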;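 further: signal also drops with host cell toxicity which is not excluded here; 0% = plate median of DMSO wells and 100% = zero luminescence signal; higher percent means less beta-gal luminescence so fewer parasites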
#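 System: NIH/3T3 fibroblasts plus reporter T. cruzi. Medium: DMEM plus 2% FBS. Probe or stimulus: 5000 reporter trypomastigotes per well. Compound: single 50 nL compound addition per well in DMSO. Incubation: co-culture of at least 90 h after 3 h attachment. Detection: GalScreen β-gal luminescence, detergent lysis, 60 min. Evaluation: parasite load inhibition, %.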
# PP1 counter: blocks human PP1-alpha phosphatase, a PP5 counter-screen. P62136. purified PP1alpha, OMFP fluorescence. inhibition, % at 6.7 µM. hit rate 0.9% among 320,000. AID 2235;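 active means inhibition above the mean inhibition of all tested compounds plus 3 SD, computed separately for each screening campaign, cut at about 15% in these data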
# Casp3 counter: inhibits human caspase-3 in UBC13 counter-screen | shares compounds with UBC13 polyUb | Recombinant caspase-3, Caspase-Glo 3/7 luminescence, 60 min | inhibition, % at 20 µM | hit rate 4% among 1,400;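 active means mean inhibition across replicates above about 26%, limit read from the data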;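 further: plate controls were DMSO with caspase-3 for no effect and DMSO wells lacking enzyme for full effect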
# UBC13 confirm: human UBC13 polyubiquitin inhibition, confirmed | hit rate 68% among 1,400 | inhibition, % at 10 µM | UBC13 polyubiquitination, TR-FRET, biochemical | shares compounds with UBC13 polyUb; in the data active means inhibition above about 45%; inconclusive means no clear call, values can overlap the other calls
# Active calls of the source: *; ? = inconclusive; . = no result shown. Shown are actives, neighbours in structure and some others; about 2.8% of the full set was active somewhere.
SMILES,AI-2 QS mod,UBC13 polyUb,p-CIP stab down,T cruzi inh,PP1 counter,Casp3 counter,UBC13 confirm
N[C@@H](CO)c1cn([C@@H](Cc2cc3ccccc3[nH]2)C(=O)N2CCNCC2)nn1,7,101*,-2,12,-1,-2,107*
CC(C)[C@@H]1CN=C(N)N1C[C@@H]1CCCN1C[C@H](C)N1C[C@@H](Cc2ccccc2)N(CCc2ccc(Cl)c(Cl)c2)C1=N,.,70*,.,.,.,-2,46*
O=C(Nc1ccc(S(=O)(=O)N2CCOCC2)cc1)C1COc2ccccc2O1 (stereo unspecified),-1,3,-3,-9,-1,.,.
O=C(CNC(=O)c1ccc(Cl)cc1)OCC(=O)c1ccccc1,7,2,4,-13,0,.,.
CCC1(C)NC(=O)N(CC(=O)N2CCC(Cc3ccccc3)CC2)C1=O (stereo unspecified),.,64*,.,.,-5,2,35
Cc1ccc(S(=O)(=O)Nc2ccc(S(=O)(=O)Nc3nccs3)cc2)c([N+](=O)[O-])c1,28,-14,0,-14,2,.,.
COc1cc2sc(-c3ccc(S(C)(=O)=O)cc3)c(C(=O)NCc3ccc(C)o3)c2cc1OC,.,46*,.,.,.,5,42
CCCCN(C(=O)c1ccco1)c1nnc(-c2cc(OC)c(OC)c(OC)c2)s1,8,50*,-8,8,-2,2,38
CN1CCN(Cc2nc3ccccc3c(=O)n2Cc2nc(-c3ccc([N+](=O)[O-])cc3)cs2)CC1,32,79*,-10,2,8,2,57*
CC(C)=CCc1c(-c2ccc(O)cc2O)oc2cc3c(c(O)c2c1=O)C=CC(C)(C)O3,28,50*,.,-5,-1,0,2
CCCc1cc(=O)n(-c2nc3ccccc3s2)[nH]1,20,-30,-1,-6,9,.,.
COc1ccc(-c2sc3ccccc3c2C#Cc2cncn2C)cc1,.,59*,.,.,.,-1,44
O=C(NN1C(=O)c2ccc3c4c(ccc(c24)C1=O)CC3)c1ccc(Br)cc1,-15,57*,6,-8,0,-2,63*
O=[N+]([O-])c1ccc(CSc2nnc(-c3cccnc3)o2)cc1,-59,0,-4,-18,.,.,.
CC(C)COCC(CN(Cc1ccccc1)c1ccccc1)N1CCCC1 (stereo unspecified),24,49*,-12,2,3,2,40
O=C(NN1C(=O)CSC1=S)C(=O)NN1C(=O)CSC1=S,11,47*,-14,13,-4,8,29
CC(C)CC(C(=O)NC(C)(C)C)N(CC1CCCO1)C(=O)c1snc(C(N)=O)c1N (stereo unspecified),4,78*,-3,3,6,-4,81*
Cc1ccc(C)c(NC(=O)C(OC(=O)c2ccc(CO)cc2)c2ccccc2)c1 (stereo unspecified),.,2,.,.,.,.,.
OCCOc1ccc(CN2CCCC(N3CCN(c4ccc(F)cc4)CC3)C2)cc1 (stereo unspecified),9,1,-9,48,-4,.,.
CCn1c2c(c(=N)c3c1CCC3)CCCC2,-9,2,-15,-3,4,.,.
CC1Sc2ccc(S(=O)(=O)N3CCC(C(=O)Nc4cccc(Cl)c4)CC3)cc2NC1=O (stereo unspecified),12,2,-2,26,2,.,.
O=[N+]([O-])c1cc(Br)c(O)c(C=Nc2ccc(N3CCOCC3)cc2)c1,7,-22,-22,26,2,.,.
NCCCC[C@@H]1NC(=O)c2cc([N+](=O)[O-])cc(F)c2NCCCC[C@@H](C(N)=O)NC(=O)[C@H](CCC(N)=O)NC1=O,9,74*,-2,-15,-3,1,56*
NC(CO)C(=O)NNCc1ccc(O)c(O)c1O (stereo unspecified),31,48*,-9,-8,1,2,30
Cc1cc(Br)ccc1NC(=O)CNC(=O)CN1C(=O)NC2(CCCCCC2)C1=O,21,5,-12,9,-8,.,.
SMILES,AI-2 QS mod,UBC13 polyUb,p-CIP stab down,T cruzi inh,PP1 counter,Casp3 counter,UBC13 confirm
Cc1ccccc1OCC(=O)NCC(c1cccs1)N1CCOCC1 (stereo unspecified),28,0,.,4,-4,.,.
O=C(CNC(=O)c1ccc(Cl)cc1)NCc1ccccn1,.,6,.,.,-5,.,.
Cn1c(SCC(=O)NCC2CCCO2)ncc(C(=O)Nc2ccc(Cl)cc2)c1=O (stereo unspecified),10,58*,.,-15,-1,98*,69*
CC12CCC(=O)N1C(C(=O)Nc1ccc(F)c(Cl)c1)CS2 (stereo unspecified),-71,-8,.,-3,-6,.,.
O=C(NCc1cc2ccccc2[nH]1)c1ccccc1F,-15,-7,2,-10,-1,.,.
C#CCOCCOCCOCCNc1nc(N2CCOCC2)nc(N2CCN(C(=O)CCCCCCCCCCNC(=O)[C@H]([C@@H](C)CC)n3cc(CCCCN=C(N)N)nn3)CC2)n1,.,77*,.,.,15*,1,70*
CSc1ccccc1OCc1cc(C(=O)NCCc2ccco2)no1,17,4,-7,-6,-2,.,.
CCCCCn1c(CN2CCN(C(=O)OCC)CC2)nc2c1c(=O)n(C)c(=O)n2C,-1,-3,.,5,-1,.,.
Oc1cc(Nc2ccncc2)cc2cccnc12,.,104*,.,.,.,-2,109*
COCCN=c1scc(-c2ccco2)n1/N=C/c1ccc(O)c(O)c1O,.,46*,4,.,4,-2,8
COc1nc(NC(=O)c2ccc(F)cc2)nc(OC)c1-c1ccccc1,-5,-4,-11,8,-3,.,.
CC(NC(=O)C(=O)N1CCOCC1)C(c1cccs1)N1CCN(c2ccccc2)CC1 (stereo unspecified),10,0,3,-7,-5,.,.
CC(C)NC(=O)CCc1nc2cccnc2n1-c1ccccc1,29,11,6,-4,-3,.,.
CN(C(=O)c1cccc(NC(=O)Cc2cccc([N+](=O)[O-])c2)c1)C1CCCC1,.,-12,.,.,.,.,.
C#CCOCCOCCOCCNc1nc(N2CCN(C(=O)CCCCCCCCCCNC(=O)Cn3cc(CCCCCN)nn3)CC2)nc(N2CCN(C(=O)CCCCCCCCCCNC(=O)Cn3cc(C[C@@H](C)O)nn3)CC2)n1,.,114*,.,.,13,-2,114*
C=CCNC(=O)NC(=O)CSc1nnc(C(F)(F)F)n1C,31,48*,-8,-11,2,0,9
CC(=O)O[C@H]1[C@@H](O)[C@H](O)[C@H](Oc2c(O)c(C)c3c4c2[C@@H](C)CC[C@@H]4[C@@H](C)C[C@H]3C=C(C)C)O[C@H]1C,.,52*,.,.,.,-2,32
